The target in data set [1] is T1, GABA A receptor alpha-2/beta-2/gamma-2 (Homo sapiens, UniProt P18507+P47869+P47870).
T1 sequence (P47870 whole entry): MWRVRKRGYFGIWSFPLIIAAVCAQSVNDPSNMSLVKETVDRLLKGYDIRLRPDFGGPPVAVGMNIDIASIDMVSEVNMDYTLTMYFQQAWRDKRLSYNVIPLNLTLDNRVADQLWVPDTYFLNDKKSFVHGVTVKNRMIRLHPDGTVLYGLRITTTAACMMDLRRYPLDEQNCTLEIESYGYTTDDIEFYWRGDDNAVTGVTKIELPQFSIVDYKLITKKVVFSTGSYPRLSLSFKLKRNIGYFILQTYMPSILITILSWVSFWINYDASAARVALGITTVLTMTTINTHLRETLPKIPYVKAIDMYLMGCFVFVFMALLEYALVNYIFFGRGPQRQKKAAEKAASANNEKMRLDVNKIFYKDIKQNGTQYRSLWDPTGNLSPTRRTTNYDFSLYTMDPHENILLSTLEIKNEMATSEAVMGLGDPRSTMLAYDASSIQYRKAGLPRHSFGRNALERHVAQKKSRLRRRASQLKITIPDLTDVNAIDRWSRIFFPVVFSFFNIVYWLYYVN
T1 sequence (P18507 whole entry): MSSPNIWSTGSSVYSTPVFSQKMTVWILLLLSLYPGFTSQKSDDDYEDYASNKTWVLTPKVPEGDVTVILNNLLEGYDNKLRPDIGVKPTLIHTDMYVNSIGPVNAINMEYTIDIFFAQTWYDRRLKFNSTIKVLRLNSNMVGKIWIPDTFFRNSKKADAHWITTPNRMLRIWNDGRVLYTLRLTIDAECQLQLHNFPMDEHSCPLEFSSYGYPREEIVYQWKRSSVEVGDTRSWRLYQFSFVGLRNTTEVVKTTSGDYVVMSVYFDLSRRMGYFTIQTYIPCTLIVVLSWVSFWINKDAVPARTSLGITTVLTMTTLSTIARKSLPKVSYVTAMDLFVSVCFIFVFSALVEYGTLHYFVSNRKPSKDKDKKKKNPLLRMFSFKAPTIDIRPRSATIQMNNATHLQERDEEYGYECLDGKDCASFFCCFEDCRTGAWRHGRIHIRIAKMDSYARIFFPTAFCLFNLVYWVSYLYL
T1 sequence (P47869 whole entry): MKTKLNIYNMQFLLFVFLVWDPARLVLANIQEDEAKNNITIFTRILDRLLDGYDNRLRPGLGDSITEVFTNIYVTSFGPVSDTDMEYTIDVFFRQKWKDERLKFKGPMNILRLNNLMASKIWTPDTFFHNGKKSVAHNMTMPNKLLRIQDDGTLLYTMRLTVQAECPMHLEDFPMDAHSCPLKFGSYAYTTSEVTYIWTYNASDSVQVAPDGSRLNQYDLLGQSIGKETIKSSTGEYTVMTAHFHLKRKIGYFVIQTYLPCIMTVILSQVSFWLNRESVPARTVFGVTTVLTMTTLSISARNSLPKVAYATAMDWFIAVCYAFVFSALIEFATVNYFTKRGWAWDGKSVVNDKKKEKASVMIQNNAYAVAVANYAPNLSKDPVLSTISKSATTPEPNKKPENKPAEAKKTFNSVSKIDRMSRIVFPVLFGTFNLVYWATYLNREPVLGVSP
Nature of the data set: Antagonist activity at human alpha2beta2gamma2 GABAA receptor expressed in HEK cells by FMP assay. It counts as cell-based. The essentials: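 Human αβγ2 receptors in HEK293 cells: α1β2γ2 stably expressed, other αβγ2 subtypes transiently transfected into HEK293 Flp-In background cells (α:β:γ 1:1:2). FLIPR membrane potential assay with ΔRFU baseline to peak/plateau and GABA EC80 as agonist. IC50 from a four-parameter fit, at least three independent experiments.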

The species entered for data set [2] is Homo sapiens. Nature of the data set: Binding affinity to GABA receptor (unknown origin) assessed as equilibrium binding constant by schild plot analysis. The conditions noted are these: filed as antagonist.
In data set [3] the test system is CD4+ve Th. Put plainly: Induction of cell proliferation of human CD4+ve Th cells at 50 uM measured after 96 hrs in presence of alprazolam by flow cytometry analysis relative to control. It counts as functional. Put shortly: (§1)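 Human PBMC from leukocyte cones were CFSE-stained (5 μM) and held at high density overnight. They were then stimulated with soluble anti-CD3 OKT3 (100 pg/mL) plus alprazolam 33 μM, with test compound at 50 μM, for 96 h. CD4+/CD8+ proliferation was measured by CFSE dilution on flow cytometry, at least six independent experiments.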

Data set [4] addresses Gamma-aminobutyric acid receptor subunit alpha-4/beta-1/delta (Homo sapiens, UniProt O14764+P18505+P48169). Nature of the data set: Antagonist activity at human alpha4beta1delta GABAA receptor expressed in HEK293 Flp-In cells by FMP assay. In kind it is cell-based, Flp-In-293. The essentials:
(§2)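 HEK293 Flp-In cells stably expressing human δ subunit, transiently transfected with human α and β subunits (1:1) to form αβδ receptors. Read-out is the FLIPR membrane potential dye ΔRFU, baseline to peak/plateau, with GABA EC80 as agonist. Four-parameter fit of concentration–inhibition curves gives IC50, from at least three independent experiments.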

Data set [5] in a line: Antagonist activity at human alpha6beta2delta GABAA receptor expressed in HEK293 Flp-In cells by FMP assay. In kind it is cell-based, Flp-In-293. Put shortly:
as §2

Data set [6] can be described thus: Receptor occupancy at human GABA receptor.
Data set [7] in a line: Apparent permeability of compound across apical to basolateral side in MDCK cells. The conditions noted are these: dog. In kind it is ADME, cell-based, Canis lupus familiaris. Put shortly: (§3)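 MDR1-transfected MDCK monolayers, 0.5 μM test compound added apically or basally. Bidirectional apparent permeability measured in triplicate. Efflux ratio is B→A permeability divided by A→B permeability.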

Data set [8] in a line: Apparent permeability of compound across basolateral to apical side in MDCK cells. The conditions noted are these: dog. It counts as ADME, cell-based, Canis lupus familiaris. The essentials:
as §3

Data set [9] is described as follows: Efflux ratio of apparent permeability across basolateral to apical side over apical to basolateral side in MDCK. In kind it is ADME, cell-based, Canis lupus familiaris. The conditions noted are these: dog. The essentials:
as §3

A short description of data set [10]: Induction of cell proliferation of human CD8-positive T cells at 50 uM measured after 96 hrs in presence of alprazolam by flow cytometry analysis relative to control. It counts as functional. The essentials:
as §1
Background: A flow cytometer gives signals particle by particle.

The test system of data set [11] is CD8-positive T cell. Put plainly: Induction of cell proliferation of mouse CD8-positive T cells at 50 uM measured after 48 hrs in presence of alprazolam by flow cytometry analysis relative to control. It counts as functional, cell-based. Put shortly:
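Splenocytes from female BALB/c mice were CFSE-stained (5 μM) and stimulated with soluble anti-CD3 145.2C11 (33 ng/mL) plus alprazolam 100 μM, with test compound at 50 μM, for 48 h. CD4+/CD8+ proliferation was measured by CFSE dilution on flow cytometry, at least six independent experiments.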

For data set [12], the system named is CD4-positive T cell (mouse). Nature of the data set: Induction of cell proliferation of mouse CD4+ve Th cells at 50 uM measured after 48 hrs in presence of alprazolam by flow cytometry analysis relative to control.
The mark [13] stands for this setting: Homo sapiens, Flp-In-293, read-out: pIC50 (converted).

Calls of active or inactive are those of the source. No cut-off for these calls is given here.

Here are results for four compounds from ChEMBL document CHEMBL5096209, “Structure-Activity Studies of 3,9-Diazaspiro[5.5]undecane-Based γ-Aminobutyric Acid Type A Receptor Antagonists with Immunomodulatory Effect” (J Med Chem, 2021).

Gamma-aminobutyric acid receptor subunit alpha-4/beta-1/delta, sequence (P48169 whole entry): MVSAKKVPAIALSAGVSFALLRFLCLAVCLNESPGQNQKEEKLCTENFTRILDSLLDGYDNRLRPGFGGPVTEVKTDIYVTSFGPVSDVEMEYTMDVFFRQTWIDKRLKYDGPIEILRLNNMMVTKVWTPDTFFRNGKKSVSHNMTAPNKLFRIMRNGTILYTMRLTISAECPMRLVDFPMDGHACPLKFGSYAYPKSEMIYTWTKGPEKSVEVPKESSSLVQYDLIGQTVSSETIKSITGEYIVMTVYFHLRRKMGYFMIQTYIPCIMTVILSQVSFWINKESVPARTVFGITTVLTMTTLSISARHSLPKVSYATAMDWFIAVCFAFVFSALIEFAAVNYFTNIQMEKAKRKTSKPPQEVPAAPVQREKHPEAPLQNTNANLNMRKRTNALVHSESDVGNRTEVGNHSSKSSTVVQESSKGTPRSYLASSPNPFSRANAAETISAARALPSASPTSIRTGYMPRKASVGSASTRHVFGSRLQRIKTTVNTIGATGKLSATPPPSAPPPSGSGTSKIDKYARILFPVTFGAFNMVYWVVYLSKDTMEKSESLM
Gamma-aminobutyric acid receptor subunit alpha-4/beta-1/delta, sequence (O14764 whole entry): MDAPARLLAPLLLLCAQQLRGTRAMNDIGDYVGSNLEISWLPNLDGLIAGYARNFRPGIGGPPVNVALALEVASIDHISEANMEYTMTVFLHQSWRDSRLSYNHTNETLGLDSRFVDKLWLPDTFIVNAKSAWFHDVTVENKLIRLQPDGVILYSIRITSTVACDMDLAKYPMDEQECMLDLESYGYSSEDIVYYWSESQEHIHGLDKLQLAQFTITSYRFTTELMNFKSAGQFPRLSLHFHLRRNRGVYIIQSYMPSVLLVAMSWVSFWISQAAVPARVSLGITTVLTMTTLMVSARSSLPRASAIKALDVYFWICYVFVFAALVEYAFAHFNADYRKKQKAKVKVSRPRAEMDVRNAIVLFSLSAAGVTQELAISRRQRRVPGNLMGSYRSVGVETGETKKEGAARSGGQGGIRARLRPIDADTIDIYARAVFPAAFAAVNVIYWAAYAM
Gamma-aminobutyric acid receptor subunit alpha-4/beta-1/delta, sequence (P18505 whole entry): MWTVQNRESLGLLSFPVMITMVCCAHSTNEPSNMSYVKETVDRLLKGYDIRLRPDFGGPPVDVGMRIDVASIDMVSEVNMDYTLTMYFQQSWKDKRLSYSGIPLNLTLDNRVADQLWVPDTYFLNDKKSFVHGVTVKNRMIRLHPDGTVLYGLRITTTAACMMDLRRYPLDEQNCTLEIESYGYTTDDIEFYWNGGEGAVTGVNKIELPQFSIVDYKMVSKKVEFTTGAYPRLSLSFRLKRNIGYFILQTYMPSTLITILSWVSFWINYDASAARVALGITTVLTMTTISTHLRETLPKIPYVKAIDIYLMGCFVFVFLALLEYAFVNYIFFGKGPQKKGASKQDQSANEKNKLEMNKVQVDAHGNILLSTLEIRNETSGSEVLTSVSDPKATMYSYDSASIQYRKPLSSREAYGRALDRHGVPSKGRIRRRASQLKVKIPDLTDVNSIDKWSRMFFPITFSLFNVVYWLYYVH

Turning to `O=C(Nc1cccc(C(=O)N2CCC3(CCNCC3)CC2)c1)c1cccs1`, the IC50 in data set [1] was 320 nM; in data set [1] (read-out: pIC50 (converted)), 324 nM. The Kb in data set [2] came to 6.9 nM.
Turning to `Cc1cccc(C(=O)N2CCC3(CCNCC3)CC2)c1`, the Activity in data set [3] and in data set [10] was 20% in each case. In addition, the IC50 in data set [4] was 195 nM; in [4] (read-out: pIC50 (converted)) it was 182 nM; in [5] (setting [13]), 1.91 µM; in data set [5] (flp-in-293) it was 1.95 µM. In data set [6], the pIC50 amounted to 7.152. Moreover, in data set [7], the Papp A→B turned out to be 1.3 ×10⁻⁶ cm/s. For the same compound, in data set [8], the Papp B→A was 15 ×10⁻⁶ cm/s. For the same compound, the efflux ratio in data set [9] came out at 11.5. The result in data set [11] and in data set [12] was Active.
As to `Cc1ccc(C(=O)N2CCC3(CCNCC3)CC2)cc1`, the IC50 was 1280 nM in data set [4], 1260 nM in data set [4] (read-out: pIC50 (converted)), 8.71 µM in [5] (setting [13]) and 8.87 µM in data set [5] (flp-in-293).
Consider `CC(=O)Nc1cccc(C(=O)N2CCC3(CCNCC3)CC2)c1`, for which the IC50 in data set [1] is 2960 nM; in data set [1] (read-out: pIC50 (converted)), 2950 nM.

In general, Kb refers to the equilibrium dissociation constant of an antagonist, usually derived from a functional assay. One may read the pIC50 as the IC50 on a negative log10 scale, so that one unit is a factor of ten. High values mean a low IC50, low ones a high IC50. As usually defined, the Papp A→B is how fast a substance crosses the layer from the apical side. The Papp B→A is how fast a substance crosses the layer from the basolateral side. In general, efflux ratio refers to a quotient of directional permeabilities that is used to spot active efflux.
